# Test results: ChEMBL document CHEMBL1143829, “Lack of effect of DX-619, a novel des-fluoro(6)-quinolone, on glomerular filtration rate measured by serum clearance of cold iohexol” (Antimicrob Agents Chemother, 2007)
# How the values were obtained:
# [1] = system: Homo sapiens; assay: Effect on renal function in human assessed as creatinine clearance in 24 hrs urine sample at 800 mg, iv after 11 days relative to baseline; format: functional
# In short: (§1)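 Urine was collected over 24 h at baseline (−24 to 0 h), on day 4 (72–96 h) and on day 11 (240–264 h). CLCR = urinary creatinine amount / (SCr × 24 h) × (1.73/BSA), using SCr measured at the start of each collection.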
# [2] = Protein binding in human plasma; format: ADME, organism-based; details: read-out: PPB (converted)
# In short: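 Plasma ultrafiltrate and matching plasma were sampled on days 1 and 4, predose and 1 and 4 h after infusion start, and assayed by LC-MS/MS (ultrafiltrate range 0.01–5.0 µg/ml). Binding at each time point was calculated from free ultrafiltrate versus total plasma concentration.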
# [3] = system: Homo sapiens; assay: Effect on renal function in human assessed as serum creatinine concentration at 800 mg, iv after 11 days relative to baseline; format: functional
# [4] = system: Homo sapiens; assay: Effect on glomerular filtration rate in human assessed as iohexol clearance rate in plasma per 1.73 m2 at 800 mg, iv after 4 days relative to baseline; format: functional
# In short: (§2)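 GFR was measured as plasma clearance of iohexol. A single 20 ml bolus (300 mg/ml) was given on days 1, 4 and 11, timed to match 1 h after the end of the day-4 infusion. Blood was drawn at 120, 150, 180, 210, 240, 270 and 300 min and assayed by HPLC-UV. CL0 = dose × b/c1, with b and c1 from linear regression. Change from baseline used a noninferiority mixed-effects comparison with 95% CI.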
# [5] = Cmax at steady state in human after 4 days; format: ADME, organism-based; details: in vivo
# In short: (§3)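 Plasma was sampled predose, at end of infusion, and 1, 3 and 9 h post-infusion on days 1 and 4, plus 24 h post-infusion on day 5. Drug was assayed by validated LC-MS/MS (0.02–10 µg/ml). Noncompartmental analysis; Cmax taken by observation without interpolation, with Tmax; day-4 values treated as steady state.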
# [6] = Tmax in human plasma; format: ADME, organism-based; in short: as §3
# [7] = Clearance in human plasma after 4 days
# [8] = system: Homo sapiens; assay: Effect on renal function in human assessed as serum creatinine concentration at 800 mg, iv after 4 days relative to baseline; format: functional
# [9] = system: Homo sapiens; assay: Effect on renal function in human assessed as creatinine clearance in 24 hrs urine sample at 800 mg, iv after 4 days relative to baseline; format: functional; in short: as §1
# [10] = system: Homo sapiens; assay: Effect on glomerular filtration rate in human assessed as creatinine clearance rate in plasma per 1.73 m2 at 800 mg, iv after 11 days relative to baseline; format: functional
# [11] = Renal clearance in human urine after 4 days; format: ADME, organism-based; details: read-out: CL_renal (converted)
# In short: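 Steady-state AUC (AUCss,24) covered 25 h from the start of the day-4 infusion to 24 h after it (linear up/log down rule). CL = dose/AUCss,24. Urine from 0–24 h on day 4 was assayed by LC-MS/MS, and renal clearance = Xu(0–24)/AUCss,24.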
# [12] = system: Homo sapiens; assay: Effect on glomerular filtration rate in human assessed as creatinine clearance rate in plasma per 1.73 m2 at 800 mg, iv after 4 days relative to baseline; format: functional
# [13] = system: Homo sapiens; assay: Effect on renal function in human assessed as blood urea nitrogen concentration at 800 mg, iv after 4 days relative to baseline; format: functional
# [14] = system: Homo sapiens; assay: Effect on glomerular filtration rate in human assessed as iohexol clearance rate in plasma per 1.73 m2 at 800 mg, iv after 11 days relative to baseline; format: functional; in short: as §2
# [15] = Cmax […] in human after 1 day; format: ADME, organism-based; details: in vivo; in short: as §3
# [16] = system: Homo sapiens; assay: Effect on renal function in human assessed as blood urea nitrogen concentration at 800 mg, iv after 11 days relative to baseline; format: functional
smiles,measurement,setting,value
COc1c(N2CC[C@@H](C3(N)CC3)C2)ccc2c(=O)c(C(=O)O)cn([C@@H]3C[C@@H]3F)c12,Activity,[1],-3.4
same,fraction unbound,[2],0.35
same,Activity,[3],0.09
same,Activity,[4],1.12 mL/min
same,Cmax,[5],8850 ng/mL
same,Tmax,[6],1.25 h
same,clearance,[7],166 mL/min
same,Activity,[8],0.3
same,Activity,[9],-32.8
same,Activity,[10],94.3 mL/min
same,CL renal at 96 h,[11],43.3 mL/min
same,Activity,[12],95.52 mL/min
same,Activity,[13],0.69
same,Activity,[14],-2.44 mL/min
same,Cmax,[15],8210 ng/mL
same,Activity,[16],-2.06
